Residues, ends and D or L forms follow the SMILES beside them.
Key:
[1] = Apical to basolateral fluxes across Caco-2 cell monolayers at 37 degree celsius was studied.; format: ADME, organism-based; conditions: human, read-out: Permeability
Summary of the method: (§1)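 Caco-2 monolayers (passage 46-48) grown on collagen-coated polycarbonate Transwell filters, 21-25 days after seeding at 80 000 cells/cm2; TEER checked the day before. Transport run in HBSS with 25 mM Hepes, pH 7.4, at 37 °C with stirring. Receiver sampled at intervals up to 4 h, radioactivity counted by scintillation. Papp = dQ/dt·1/(AC0), computed separately for bisphosphonate and Pro-Phe parts; mean ± SD.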

Homo sapiens = species on record: Homo sapiens; assay: (§2) Basolateral to apical fluxes across Caco-2 cell monolayers at 37 degree celsius was studied.; format: ADME, organism-based; summary of the method: as §1
[2] = as §2; format: ADME, organism-based; conditions: human, read-out: Permeability; summary of the method: as §1
[3] = Bioavailability by the ratios of 14C p.o. /14C i.v. accumulated in urine at 24 hr (dose 10 mg/kg p.o.); format: ADME, organism-based; conditions: eutheria, in vivo, po
Summary of the method: (§3)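 Male Sabra rats, housed in metabolic cages, fasted overnight, dosed by stomach tube at 10 mg/kg bisphosphonate equivalent (n = 6). A 1 mg/kg iv jugular-cannula group served as reference. 14C in tibia or urine measured at 24 h by sample-oxidizer combustion and scintillation counting. F = (amount po × Div)/(amount iv × Dpo) × 100.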

[4] = Bioavailability by the ratios of 14C p.o. /14C i.v. accumulated in bone at 24 hr (dose 10 mg/kg p.o.); format: ADME, organism-based, Bone element; conditions: eutheria, in vivo, po; summary of the method: as §3
[5] = (§4) Inhibition of HAP dissolution was determined […] at 0.048 mM concentration *: p<0.05; set-up: scale not given: the % may be the effect or the level left; conditions: 48 µM
Summary of the method: (§5)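 Hydroxyapatite tablets (300 mg, 10 mm), wax-coated so that one face is exposed, were stirred overnight at 37 °C in drug solution (240 or 48 µM in Tris, pH 7.4). They were then moved to acetate buffer, pH 5, at 37 °C. Dissolved calcium was read by atomic absorption at timed points, with the medium replenished after each sample.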

[6] = Inhibition of HAP dissolution was determined in […] at 0.24 mM concentration *: p<0.05; set-up: scale not given: the % may be the effect or the level left; conditions: 240 µM; summary of the method: as §5
[7] = Inhibition of HAP formation, by the compound (1.0 mM) absorbed, was obtained in vitro studies.*: p<0.05; conditions: 1000 µM
Summary of the method: (§6)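 HAP precipitation was run with calcium 3.87 mM and phosphate 2.32 mM (Ca/PO4 1.67) in 0.05 M Tris, pH 7.4. Compound (0.1 or 1 mM) was dissolved in the phosphate solution. After 24 h incubation, filtrate calcium was measured by atomic absorption spectroscopy.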

[8] = Inhibition of HAP formation, by the compound (0.1 mM) absorbed, was obtained in vitro studies.*: p<0.05; conditions: 100 µM; summary of the method: as §6
[9] = as §4; conditions: 48 µM; summary of the method: as §5
[10] = Inhibition of HAP dissolution was determined […] at 0.24 mM concentration *: p<0.05; conditions: 240 µM; summary of the method: as §5

SMILES | Papp A→B [1] | Permeability (Homo sapiens) | Papp B→A [2] | Bioavailability [3] | Bioavailability [4] | Control [5] | Control [6] | Initial concentration [7] | Initial concentration [8] | Inhibition [9] | Inhibition [10]
O=C(N[C@@H](Cc1ccccc1)C(=O)NCCCC(O)(P(=O)(O)O)P(=O)(O)O)[C@@H]1CCCN1 (stereo in doubt; form 2) | 1.03 ×10⁻⁶ cm/s | 0.55 ×10⁻⁶ cm/s | – | – | – | – | – | – | – | – | –
O=C(O)[C@H](Cc1ccccc1)NC(=O)[C@@H]1CCCN1 (H-Pro-Phe-OH) | 2.29 ×10⁻⁶ cm/s | – | 1.14 ×10⁻⁶ cm/s | – | – | – | – | – | – | – | –
O=C(N[C@@H](Cc1ccccc1)C(=O)NCCCC(O)(P(=O)(O)O)P(=O)(O)O)[C@@H]1CCCN1 (stereo in doubt; form 1) | 0.23 ×10⁻⁶ cm/s | 0.16 ×10⁻⁶ cm/s | – | 3.1% | 1.74% | – | – | – | – | – | –
O=C(N[C@@H](Cc1ccccc1)C(=O)NCCC(O)(P(=O)(O)O)P(=O)(O)O)[C@@H]1CCCN1 (stereo in doubt; form 1) | 0.5 ×10⁻⁶ cm/s | 0.41 ×10⁻⁶ cm/s | – | – | – | – | – | – | – | – | –
O=C(N[C@@H](Cc1ccccc1)C(=O)NCCC(O)(P(=O)(O)O)P(=O)(O)O)[C@@H]1CCCN1 (stereo in doubt; form 2) | 0.11 ×10⁻⁶ cm/s | 0.09 ×10⁻⁶ cm/s | – | 3.17% | 1.65% | – | – | 40.5% | 83.8% | 79.4% | 59.1%

Further lines, results first:

Papp A→B [1] | Permeability (Homo sapiens) | Papp B→A [2] | Bioavailability [3] | Bioavailability [4] | Control [5] | Control [6] | Initial concentration [7] | Initial concentration [8] | Inhibition [9] | Inhibition [10] | SMILES
0.26 ×10⁻⁶ cm/s | – | 0.22 ×10⁻⁶ cm/s | – | – | – | – | – | – | – | – | OC[C@@H](O)[C@@H](O)[C@H](O)[C@H](O)CO [MANNITOL]
0.05 ×10⁻⁶ cm/s | – | 0.04 ×10⁻⁶ cm/s | 1.74% | 0.44% | 79.4% | 55.7% | 46.9% | 63.8% | – | – | NCCC(O)(P(=O)(O)O)P(=O)(O)O [PAMIDRONIC ACID]
